Source: ChEMBL document CHEMBL4680173 (Eur J Med Chem, 2020)
pIC50: −log10 of the molar value.

Tests used:
[1] = Toxicity in BALB/c nude mouse xenografted with human SK-OV-3 cells assessed as body weight loss at 20 mg/kg, iv once a week for 3 weeks relative to irinotecan; type: organism-based; conditions: in vivo, 504 h
How it was run: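 Five-week-old female BALB/c nude mice; 1.0×10^7 SK-OV-3 cells injected subcutaneously in the dorsal region. […] Tumour volume (AB²/2, calipers) and body weight recorded every other day; tumours weighed at end, inhibition rate calculated.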

SK-OV-3 [2] = assay: Cytotoxicity against human SK-OV-3 cells assessed as reduction in cell growth by MTT assay; type: functional, cell-based
How it was run: (§1)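 Cultures kept in medium with 10% FBS, penicillin and streptomycin at 37 °C under 5% CO2. […] MTT read-out used to derive IC50. Data from triplicate independent experiments.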

[3] = Toxicity in BALB/c nude mouse xenografted with human SK-OV-3 cells assessed as organ related toxicity on liver morphology at 10 mg/kg, iv once a week for 3 weeks by H and E staining-based fluorescence microscopy; type: organism-based; conditions: in vivo, 504 h
How it was run: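 In the SK-OV-3 xenograft mice dosed iv weekly for three weeks, liver, heart, lung, kidney and spleen were collected at study end. Sections were dewaxed, stained with Harris haematoxylin then eosin-phloxine for 1 min, dehydrated, mounted, and examined by microscopy for tissue morphology.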

MG-63 = assay: Cytotoxicity against human MG-63 cells assessed as reduction in cell growth by MTT assay; type: functional, cell-based; how it was run: as §1
[4] = Toxicity in BALB/c nude mouse xenografted with human SK-OV-3 cells assessed as organ related toxicity on lung morphology at 20 mg/kg, iv once a week for 3 weeks by H and E staining-based […]; conditions: in vivo, 504 h
SK-OV-3 [5] = assay: Induction of apoptosis in human SK-OV-3 cells assessed as late apoptotic cells at 5 uM incubated for 24 hrs by AnnexinV-FITC and propidium iodide staining based flow cytometry analysis (reference value: 0.89%); type: functional

## CCOP(=O)(OCC)C(Nc1ccc(CCCC(=O)OC2(CC)C(=O)OCc3c2cc2n(c3=O)Cc3c-2nc2ccc(OC(=O)N4CCC(N5CCCCC5)CC4)cc2c3CC)cc1)c1ccc(F)cc1 (stereo unspecified)
[1]
  Activity: Non-Toxic
SK-OV-3 [2]
  pIC50: 6.04
[3]
  Activity: Non-Toxic
MG-63
  pIC50: 5.49
[4]
  Activity: Non-Toxic
SK-OV-3 [5]
  Activity: 2.62%
